# Source: PMC7894400 (CPT: Pharmacometrics & Systems Pharmacology, 2021)
# Values joined by “and” are separate entries in the source; they are usually repeats but may differ in a detail not shown here. Identical values can stand only once. “Also recorded” adds a separate entry of the source.
# Columns and labels:
# [1] = Population pharmacokinetic; assay type: in vivo, human
# Outline: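 Pooled plasma data from a phase I/II study in ALK+ or ROS1+ NSCLC (10–200 mg oral q.d. or 35–100 mg b.i.d.) plus six healthy-participant studies (100 mg oral doses; one study 50 mg i.v.). Nonlinear mixed effects, FOCEI; central/peripheral volumes, first-order ka, F; clearance time-varying from single-dose CLI to steady-state CLMX via induction rate constant; exponential between-subject effects; covariates include rabeprazole co-administration on ka and F.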
# [2] = cited from earlier work
# [3] = cited from earlier work; remark: listed apart in the source
# CYP3A and UGT1A4 = conditions: cited from earlier work
# [4] = bootstrap mean, 1,000 resampled datasets
# [5] = high BWT 91.3 kg (90th percentile), final PopPK model prediction
# [6] = highest possible exposure at 100 mg q.d.: BWT 50 kg, BALB 3.2 mg/dL, no PPI use
# [7] = low BWT 50 kg (10th percentile), final PopPK model prediction
# [8] = lowest possible exposure at 100 mg q.d.: BWT 91.3 kg, BALB 4.6 mg/dL, PPI use
# [9] = healthy volunteers, study B7461008
compound,measurement,setting,value
C[C@H]1Oc2cc(cnc2N)-c2c(nn(C)c2C#N)CN(C)C(=O)c2ccc(F)cc21 [lorlatinib],lower CL (initial and time-varying induced) compared with 100 mg q.d.,[1]; 10 mg q.d. lorlatinib,12.4%
same,higher CL (initial and time-varying induced) compared with 100 mg q.d.,[1]; 200 mg q.d. lorlatinib,13.8%
same,decrease in ka relative to a typical patient without PPI use,[1]; PPI use,67.5%
same,θ CLMX,[1]; [4],14.584 L/h
same,θ D1,[1]; [4],1.149 h
same,θ F,[1]; [4],0.764
same,θ IND,[1]; [4],0.027
same,θ PPI on ka,[1]; [4],−0.664
same,θ Q,[1]; [4],22.491 L/h
same,θ V2,[1]; [4],120.618 L
same,θ V3,[1]; [4],156.640 L
same,θ ka,[1]; [4],3.128 h⁻¹
same,ωFωCL,[1]; [4],-0.005
same,ωV2ωV3,[1]; [4],−0.017
same,ω^2 F,[1]; [4],0.023
same,ω^2 V2,[1]; [4],0.085
same,ω^2 V3,[1]; [4],0.099
same,ω^2 ka,[1]; [4],2.345
same,increase in CL with every unit of BALB over 4 mg/dL,[1]; final PopPK model,6.68%
same,θ BALB on CL (covariate effect of baseline albumin),[1]; final PopPK model estimate,0.067
same,"θ D1, zero-order duration of absorption",[1]; final PopPK model estimate,1.15 h and 1.148 h
same,θ PPI on ka (covariate effect of proton pump inhibitor use),[1]; final PopPK model estimate,–0.675
same,θ TDOSE on CL (covariate effect of total daily dose),[1]; final PopPK model estimate,0.001
same,θ WNCL on CL (covariate effect of standardized creatinine clearance),[1]; final PopPK model estimate,0.235
same,ωFωCL (IIV covariance),[1]; final PopPK model estimate,-0.006
same,ωV2ωV3 (IIV covariance),[1]; final PopPK model estimate,−0.017
same,ω^2 F (IIV),[1]; final PopPK model estimate,0.022
same,ω^2 V2 (IIV),[1]; final PopPK model estimate,0.086
same,ω^2 V3 (IIV),[1]; final PopPK model estimate,0.101
same,ω^2 ka (IIV),[1]; final PopPK model estimate,2.329
same,"θ ka, first-order absorption rate constant","[1]; final PopPK model estimate, no PPI use",3.1 h⁻¹ and 3.11 h⁻¹ and 3.113 h⁻¹
same,"θ IND, rate constant of induction","[1]; final PopPK model estimate, unit not given",0.0199 and 0.020
same,increase in CL compared with the typical patient (BALB 4 mg/dL),[1]; high BALB 4.6 mg/dL (90th percentile),4%
same,increase in CL relative to the typical patient,[1]; [5],22%
same,increase in V2 relative to the typical patient,[1]; [5],30.4%
same,change in ka compared with a typical patient,[1]; [6],unchanged
same,decrease in CL compared with a typical patient,[1]; [6],26.5%
same,decrease in V2 compared with a typical patient,[1]; [6],28.6%
same,bioavailability,"[1]; human, plasma, oral",75.9%
same,reduction in CL relative to a typical patient,[1]; [7],22.3%
same,reduction in V2 relative to a typical patient,[1]; [7],28.6%
same,decrease in ka compared with a typical patient,[1]; [8],67.5%
same,increase in CL compared with a typical patient,[1]; [8],26.9%
same,increase in V2 compared with a typical patient,[1]; [8],30.4%
same,effect of a high-fat meal on lorlatinib exposure,[2],not to have a meaningful effect
same,effect of PPI rabeprazole co-administration on lorlatinib AUCinf,[2]; [9],no effect; also recorded: without changing
same,reduction of lorlatinib Cmax by co-administration of the PPI rabeprazole,[2]; [9],~ 30% and 30%
same,dose-limiting toxicities,"[3]; 150 mg q.d., dose escalation portion of Study B7461001",dose‐limiting toxicities were seen
same,steady-state lorlatinib CL versus dose,"[3]; Study B7461001, noncompartmental analysis",increased with increasing dose
same,levels of CYP3A4 activity (urine 6-beta-hydroxy-cortisol/cortisol and plasma 4-beta-hydroxy-cholesterol/cholesterol ratios),"[3]; phase I portion of B7461001, multiple dosing",initially increased with time following multiple dosing
same,accumulation after multiple dosing,[3]; phase I portion of B7461001,less than expected
same,metabolizing enzymes,CYP3A and UGT1A4,"metabolized primarily by cytochrome P450 (CYP)3A and UGT1A4, and to a lesser extent by CYP2C8, CYP2C19, CYP3A5, and UGT1A3"
